Compound activity deposited in PubChem by several laboratories.
PostGolgi ctrl: yeast control strain growth, post-Golgi counter-screen; efflux-deficient yeast background strain, growth absorbance A615, 16 h; AID 738; inhibition, % at 10 µM; 98,000 tested, 5% active
DAT uptake mod: changed human dopamine transporter uptake under cocaine IC80; LLC-PK1 hDAT cells, [14C]-dopamine uptake with cocaine IC80; actives deviate in either direction; B-score at 10 µM; 110,000 tested, 1.3% active;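 active = Z score or B-score, a plate-position-corrected score, falls beyond the plate's 99.7% confidence bounds, in either direction; inactive = both scores lie inside the 99.7% bounds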;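 also: scored against the spread of the other compound wells on the same plate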
D1 allo mod: D1 dopamine receptor (human) allosteric modulation; B-score at 10 µM; 58,000 tested, 5.9% active; P21728; HEK293 D1, CRE-luciferase, dopamine EC30 potentiation; actives deviate in either direction;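 active = luminescence count or its row- and column-corrected plate score outside the 99.7% band of the plate's sample wells, on either side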
Target sequence (P21728 whole entry, looked up): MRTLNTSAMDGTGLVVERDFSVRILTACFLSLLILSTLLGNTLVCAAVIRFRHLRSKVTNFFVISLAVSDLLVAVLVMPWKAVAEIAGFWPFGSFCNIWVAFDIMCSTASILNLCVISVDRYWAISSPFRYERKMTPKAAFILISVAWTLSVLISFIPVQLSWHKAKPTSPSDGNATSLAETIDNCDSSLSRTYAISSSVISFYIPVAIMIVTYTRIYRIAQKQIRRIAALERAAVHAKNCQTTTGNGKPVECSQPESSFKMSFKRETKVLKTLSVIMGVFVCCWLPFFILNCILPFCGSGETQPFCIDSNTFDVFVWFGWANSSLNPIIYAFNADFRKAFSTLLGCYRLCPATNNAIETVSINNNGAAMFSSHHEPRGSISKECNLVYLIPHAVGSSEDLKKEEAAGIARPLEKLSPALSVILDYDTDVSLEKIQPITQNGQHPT
Ecoli tolC: blocks growth of E. coli BW25113 tolC mutant. OD615. growth inhibition, % at 10 µM (by protocol). 65,000 tested, 2.2% active. AID 573;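 active = growth inhibition at or above a cutoff equal to the mean over every tested compound plus 3 SD, cut at about 60% in these data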;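 also: growth measured after 20 h incubation at 37 °C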
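System: E. coli ΔtolC::kan strain BW25113; Buffer or medium: LB broth supplemented with 50 µg/mL kanamycin; Compound: 10 µM final, single dose; Incubation: bacterial growth with compound for 20 h at 37 °C; Signal: A615 absorbance measurement; Evaluation: growth inhibition in percent.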
PostGolgi yeast: growth inhibition of a yeast mutant, post-Golgi transport screen; inhibition, % at 10 µM; 98,000 tested, 0.9% active; post-Golgi transport phenotypic cell assay; AID 739;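 also: yeast cells grown in 1536-well plates; yeast grown about 18 h at 30C before absorbance read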
E coli WT exp: E. coli BW25113 growth inhibition, expanded screen. 98,000 tested, 0.15% active. growth inhibition, % at 100 µM. AID 710. OD600 absorbance;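 active = growth inhibition above about 50% at one test dose, limit read from the data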;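 also: growth measured after 20 h incubation at 37 °C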
The depositor's hits bear a star; . = no result given. Shown are actives, neighbours in structure and some others; about 9.3% of the full set was active somewhere. Rule as the data show it, unless noted: active = inhibition above about 30%; inactive = the rest.

SMILES	PostGolgi ctrl	DAT uptake mod	D1 allo mod	Ecoli tolC	PostGolgi yeast	E coli WT exp
Cc1ccc(CNC(=O)CSc2nc(N3CCCCC3)nc(N3CCCCC3)n2)cc1	46*	0.58	-0.052	31	-6	-15
CCc1nnc(NC(=O)c2cc3c(s2)CCCCC3)s1	.	-0.17	-2.4*	0	.	.
COC(C[C@H]1O[C@H]1[C@H](O)COCc1ccccc1)OC	.	0.28	.	.	.	.
Fc1ccc(-c2nnc(-c3ccc(Cl)cc3Cl)o2)cc1	2	-0.19	-2.9*	10	2	-12
Cc1ccc(S(=O)(=O)Nc2cccc3cccnc23)cc1	22	-0.11	.	.	-4	-3
CCc1nc(Nc2ccncc2)c2oc3ccccc3c2n1	2	0.06	-0.00093	-3	6	-1
COc1cc2c(c(OC)c1OC)-c1c(cc(OC)c(OC)c1OC)C[C@](C)(O)[C@@H](C)C2	.	-0.24	.	.	.	.
CCCCCCc1ccc(-c2ncc(N)cn2)cc1	32*	0.85	0.044	100*	-1	15
NS(=O)(=O)c1ccc(NCc2ccccc2OCc2ccc(F)cc2)cc1	29	0.23	.	.	-4	-8
Cc1ccc(C)c(N2CCN(C(=O)C3CCN(c4nc(C)cc(C)n4)CC3)CC2)c1	46*	-0.21	-0.26	29	6	-21
CCN(CC)C(=O)CSc1nnc([C@H](CCSC)NC(=O)OC(C)(C)C)o1	4	-0.0024	-0.03	10	23	-2
O=C(COc1ccc(Cl)cc1Cl)NCCCCc1ccccc1	42*	-0.15	.	.	-5	-3
CCOC(=O)COc1c(OC)cc(Cl)cc1C1NC(=O)NC(C)=C1C(C)=O (configuration not stated)	2	-0.1	0.15	-8	-2	5
O=c1c2cnn(-c3ccccc3)c2nc(-c2cccs2)n1-c1ccc(Br)cc1	-2	-0.73	.	.	-1	-9
CCn1c(SCC(=O)Nc2cc3oc4ccccc4c3cc2OC)nnc1-c1cccs1	47*	1.2	1.1	17	0	-10
CC(C)C(NC(=O)OC(C)(C)C)C(=O)N1CCCC1C(=O)NC(Cc1ccccc1)C(N)=O (configuration not stated)	10	-0.64	0.82	-18	-2	0
O=c1c(Cc2ccc(Cl)cc2Cl)c(O)ccn1Cc1ccc(Cl)cc1	62*	0.31	.	.	14	2
N#CC1=C(N)NC(SCC(=O)O)=C(C#N)C12CCCC2	7	0.19	-0.8	-8	1	-6
CCOC(=O)c1c(-c2ccc(OC)cc2)csc1NC(=O)CSc1ccccc1	1	0.2	.	.	-8	-16
O=C(c1ccco1)N1CCN(S(=O)(=O)c2cccc(C(F)(F)F)c2)CC1	5	-1.8*	1.7	4	1	-9
COc1ccc(-n2c(Cc3cccn3C)nnc2SCC(=O)NCCc2ccccc2)cc1	0	0.33	0.082	15	-3	-5
CCCCS(=O)(=O)/C=C\C1C2C=CC(C2)C1S(=O)(=O)CCCC (configuration not stated)	5	-1.5	-0.22	-13	-1	-3
Clc1ccc(OCCOCCN2CCCCC2)c(Br)c1	26	-0.68	.	.	42*	16
CC#CCCCC(=O)Nc1ccc(C(=O)O)cc1	4	-0.16	-3.1*	-25	0	-17
CC1CCN(S(=O)(=O)c2ccc(Cl)cc2Br)CC1	9	0.36	-0.11	98*	6	8
SMILES	PostGolgi ctrl	DAT uptake mod	D1 allo mod	Ecoli tolC	PostGolgi yeast	E coli WT exp
CCCCN1CC[C@H]2C=CC[C@@H](C(=O)Nc3nccs3)[C@H]2C1=O	.	0.096	.	.	.	.
CCC(=O)Nc1nonc1-c1nc2ccccc2n1Cc1cccc2ccccc12	.	-0.072	.	.	.	.
COc1ccccc1-c1c(C)nn2c(N3CCN(Cc4ccccc4)CC3)cc(C)nc12	30*	2.2	.	.	-11	-4
O=C(CN1C(=O)COc2ccccc21)N1CCc2ccccc2C1	.	-0.019	.	.	.	.
COc1cc(S(=O)(=O)N2CCC(O)(c3cccc(C(F)(F)F)c3)CC2)ccc1-n1cnnn1	3	-0.7	0.57	100*	-10	-10
COCCN(Cc1cc2cc(C)cc(C)c2nc1Cl)C(=O)Nc1ccccc1	35*	0.45	.	.	-2	-12
CC(C(=O)NCC1CCCO1)N(C(=O)c1snc(C(N)=O)c1N)c1cccc(F)c1 (configuration not stated)	7	-0.18	-0.16	3	-3	4
Cc1nn(C(=O)c2ccco2)c(C)c1Sc1ccc([N+](=O)[O-])cc1	7	-0.29	.	.	9	-7
